Results reported in ChEMBL document CHEMBL3608301, “Phenolic Compounds from Atriplex littoralis and Their Radiation-Mitigating Activity” (J Nat Prod, 2015).

Assays:
PBL [1] = assay: Radioprotective activity in 2-Gy gamma irradiated human PBL assessed as incidence of micronuclei in 1000 binucleated cells at 4.7 uM treated for 2 to 19 hrs followed by compound washout measured after 72 hrs by cytochalasin-B-blocked micronucleus assay (reference value: 183 +/- 9.6); assay type: functional
PBL [2] = assay: Radioprotective activity in 2-Gy gamma irradiated human PBL assessed as incidence of micronuclei in binucleated cells at 4.7 uM treated for 2 to 19 hrs followed by compound washout measured after 72 hrs by cytochalasin-B-blocked micronucleus assay (reference value: 1.2 +/- 0.03); assay type: functional
PBL [3] = assay: Radioprotective activity in 2-Gy gamma irradiated human PBL assessed as frequency of micronuclei at 4.7 uM treated for 2 to 19 hrs followed by compound washout measured after 72 hrs by cytochalasin-B-blocked micronucleus assay relative to control; assay type: functional
PBL [4] = assay: Toxicity in 2-Gy gamma irradiated human PBL assessed as cytokinesis-block proliferation index at 4.7 uM treated for 2 to 19 hrs followed by compound washout measured after 72 hrs (reference value: 1.6 +/- 0.1); assay type: cell-based
PBL [5] = assay: Radioprotective activity in 2-Gy gamma irradiated human PBL assessed as binucleated cells with micronuclei at 4.7 uM treated for 2 to 19 hrs followed by compound washout measured after 72 hrs by cytochalasin-B-blocked micronucleus assay (reference value: 15.5 +/- 0.6%); assay type: functional
PBL [6] = assay: Radioprotective activity in 2-Gy gamma irradiated human PBL assessed as incidence of micronuclei in binucleated cells at 3 uM treated for 2 to 19 hrs followed by compound washout measured after 72 hrs by cytochalasin-B-blocked micronucleus assay (reference value: 1.2 +/- 0.03); assay type: functional
In short: (§1)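 Venous blood from five healthy male volunteers was γ-irradiated at 2 Gy (0.45 Gy/min) at room temperature and cultured. Compounds (0.8−7.4 μM final) were added 2 to 19 h after irradiation, at 37 °C. Cultures were then rinsed and moved to fresh RPMI 1640 for 72 h. Cytokinesis-block micronucleus assay: ≥1000 binucleated cells scored per sample (Countryman–Heddle criteria). Controls were non-treated irradiated cultures; one-way ANOVA with Tukey test.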

PBL [7] = assay: Radioprotective activity in 2-Gy gamma irradiated human PBL assessed as binucleated cells with micronuclei at 3 uM treated for 2 to 19 hrs followed by compound washout measured after 72 hrs by cytochalasin-B-blocked micronucleus assay (reference value: 15.5 +/- 0.6%); assay type: functional; in short: as §1
PBL [8] = assay: Toxicity in 2-Gy gamma irradiated human PBL assessed as cytokinesis-block proliferation index at 3 uM treated for 2 to 19 hrs followed by compound washout measured after 72 hrs (reference value: 1.6 +/- 0.1); assay type: cell-based
PBL [9] = assay: Radioprotective activity in 2-Gy gamma irradiated human PBL assessed as frequency of micronuclei at 3 uM treated for 2 to 19 hrs followed by compound washout measured after 72 hrs by cytochalasin-B-blocked micronucleus assay relative to control; assay type: functional; in short: as §1
PBL [10] = assay: Radioprotective activity in 2-Gy gamma irradiated human PBL assessed as incidence of micronuclei in 1000 binucleated cells at 3 uM treated for 2 to 19 hrs followed by compound washout measured after 72 hrs by cytochalasin-B-blocked micronucleus assay (reference value: 183 +/- 9.6); assay type: functional; in short: as §1
PBL [11] = assay: Radioprotective activity in 2-Gy gamma irradiated human PBL assessed as incidence of micronuclei in binucleated cells at 0.8 uM treated for 2 to 19 hrs followed by compound washout measured after 72 hrs by cytochalasin-B-blocked micronucleus assay (reference value: 1.2 +/- 0.03); assay type: functional; in short: as §1
PBL [12] = assay: Toxicity in 2-Gy gamma irradiated human PBL assessed as cytokinesis-block proliferation index at 0.8 uM treated for 2 to 19 hrs followed by compound washout measured after 72 hrs (reference value: 1.6 +/- 0.1); assay type: cell-based
PBL [13] = assay: Radioprotective activity in 2-Gy gamma irradiated human PBL assessed as binucleated cells with micronuclei at 1.5 uM treated for 2 to 19 hrs followed by compound washout measured after 72 hrs by cytochalasin-B-blocked micronucleus assay (reference value: 15.5 +/- 0.6%); assay type: functional; in short: as §1
PBL [14] = assay: Radioprotective activity in 2-Gy gamma irradiated human PBL assessed as incidence of micronuclei in binucleated cells at 3.1 uM treated for 2 to 19 hrs followed by compound washout measured after 72 hrs by cytochalasin-B-blocked micronucleus assay (reference value: 1.2 +/- 0.03); assay type: functional; in short: as §1
PBL [15] = assay: Radioprotective activity in 2-Gy gamma irradiated human PBL assessed as incidence of micronuclei in binucleated cells at 1.5 uM treated for 2 to 19 hrs followed by compound washout measured after 72 hrs by cytochalasin-B-blocked micronucleus assay (reference value: 1.2 +/- 0.03); assay type: functional; in short: as §1
PBL [16] = assay: Radioprotective activity in 2-Gy gamma irradiated human PBL assessed as frequency of micronuclei at 3.1 uM treated for 2 to 19 hrs followed by compound washout measured after 72 hrs by cytochalasin-B-blocked micronucleus assay relative to control; assay type: functional; in short: as §1
PBL [17] = assay: Radioprotective activity in 2-Gy gamma irradiated human PBL assessed as incidence of micronuclei in 1000 binucleated cells at 3.1 uM treated for 2 to 19 hrs followed by compound washout measured after 72 hrs by cytochalasin-B-blocked micronucleus assay (reference value: 183 +/- 9.6); assay type: functional; in short: as §1
PBL [18] = assay: Radioprotective activity in 2-Gy gamma irradiated human PBL assessed as incidence of micronuclei in 1000 binucleated cells at 1.5 uM treated for 2 to 19 hrs followed by compound washout measured after 72 hrs by cytochalasin-B-blocked micronucleus assay (reference value: 183 +/- 9.6); assay type: functional; in short: as §1
PBL [19] = assay: Radioprotective activity in 2-Gy gamma irradiated human PBL assessed as frequency of micronuclei at 1.5 uM treated for 2 to 19 hrs followed by compound washout measured after 72 hrs by cytochalasin-B-blocked micronucleus assay relative to control; assay type: functional; in short: as §1
PBL [20] = assay: Radioprotective activity in 2-Gy gamma irradiated human PBL assessed as binucleated cells with micronuclei at 3.1 uM treated for 2 to 19 hrs followed by compound washout measured after 72 hrs by cytochalasin-B-blocked micronucleus assay (reference value: 15.5 +/- 0.6%); assay type: functional; in short: as §1
PBL [21] = assay: Toxicity in 2-Gy gamma irradiated human PBL assessed as cytokinesis-block proliferation index at 1.5 uM treated for 2 to 19 hrs followed by compound washout measured after 72 hrs (reference value: 1.6 +/- 0.1); assay type: cell-based
PBL [22] = assay: Radioprotective activity in 2-Gy gamma irradiated human PBL assessed as frequency of micronuclei at 0.8 uM treated for 2 to 19 hrs followed by compound washout measured after 72 hrs by cytochalasin-B-blocked micronucleus assay relative to control; assay type: functional; in short: as §1
PBL [23] = assay: Radioprotective activity in 2-Gy gamma irradiated human PBL assessed as incidence of micronuclei in 1000 binucleated cells at 0.8 uM treated for 2 to 19 hrs followed by compound washout measured after 72 hrs by cytochalasin-B-blocked micronucleus assay (reference value: 183 +/- 9.6); assay type: functional; in short: as §1
PBL [24] = assay: Toxicity in 2-Gy gamma irradiated human PBL assessed as cytokinesis-block proliferation index at 3.1 uM treated for 2 to 19 hrs followed by compound washout measured after 72 hrs (reference value: 1.6 +/- 0.1); assay type: cell-based
PBL [25] = assay: Radioprotective activity in 2-Gy gamma irradiated human PBL assessed as binucleated cells with micronuclei at 0.8 uM treated for 2 to 19 hrs followed by compound washout measured after 72 hrs by cytochalasin-B-blocked micronucleus assay (reference value: 15.5 +/- 0.6%); assay type: functional; in short: as §1

NCCCNCCSP(=O)(O)O [AMIFOSTINE]
Activity (PBL [1]): 166 | Activity (PBL [2]): 1.2 | Activity (PBL [3]): 90.7% | Activity (PBL [4]): 1.6 | Activity (PBL [5]): 13.9%

CO[C@@]12[C@H](COC(N)=O)C3=C(C(=O)C(C)=C(N)C3=O)N1C[C@@H]1N[C@@H]12 [MITOMYCIN]
Activity (PBL [6]): 1.3 | Activity (PBL [7]): 17.9% | Activity (PBL [8]): 1.6 | Activity (PBL [9]): 123.5% | Activity (PBL [10]): 226.1

COc1cc(-c2oc3cc4c(c(O)c3c(=O)c2O[C@@H]2O[C@H](CO)[C@@H](O)[C@H](O)[C@H]2O[C@@H]2O[C@@H](C)[C@H](O)[C@@H](O)[C@H]2O)OCO4)ccc1O
Activity (PBL [11]): 1.2 | Activity (PBL [12]): 1.7 | Activity (PBL [13]): 14.1% | Activity (PBL [14]): 1.2 | Activity (PBL [15]): 1.2 | Activity (PBL [16]): 95.8% | Activity (PBL [17]): 175.3 | Activity (PBL [18]): 170.9 | Activity (PBL [19]): 93.4% | Activity (PBL [20]): 14.3% | Activity (PBL [21]): 1.7 | Activity (PBL [22]): 94% | Activity (PBL [23]): 172 | Activity (PBL [24]): 1.8 | Activity (PBL [25]): 14.4%
